Assay results reported in ChEMBL document CHEMBL5247578, “Effective synthesis of benzimidazoles-imidazo[1,2-a]pyrazine conjugates: A comparative study of mono-and bis-benzimidazoles for antitumor activity” (Eur J Med Chem, 2019).

Experiments:
Albumin [1] = target: T1, Albumin (Bos taurus, UniProt P02769); test: Binding affinity to bovine serum albumin assessed as Stern-Volmer quenching constant by fluorescence spectroscopic method; details: cattle
Albumin [2] = target: T1, Albumin; test: Binding affinity to bovine serum albumin assessed as binding constant by Benesi-Hildebrand equation based UV-vis spectrophotometric method; details: cattle
SK-MEL-2 = test: Antiproliferative activity against human SK-MEL-2 cells assessed as cell growth at 0.00000001 M incubated for 48 hrs by SRB assay relative to control; assay type: functional; details: dose 10 nM, read-out: Activity
CAKI-1 [3] = test: Antiproliferative activity against human CAKI-1 cells assessed as cell growth at 0.00000001 M incubated for 48 hrs by SRB assay relative to control; assay type: functional; details: dose 10 nM, read-out: Activity
Summary of the method: (§1)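 NCI-60 five-dose screen over 10^-4–10^-8 M (10-fold dilutions). Cells grown in RPMI 1640 with 5% FBS and 2 mM L-glutamine, seeded at 5,000–40,000 cells/well and preincubated 24 h. Drug from DMSO stock, 48 h at 37 °C, 5% CO2. Adherent cells TCA-fixed and stained with 0.4% SRB; A515 read. Percent growth = (Ti−Tz)/(C−Tz)×100, or (Ti−Tz)/Tz×100 when Ti<Tz.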

HCC 2998 [4] = test: Antiproliferative activity against human HCC 2998 cells assessed as cell growth at 0.00000001 M incubated for 48 hrs by SRB assay relative to control; assay type: functional; details: dose 10 nM, read-out: Activity
Summary of the method: (§2)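 NCI-60 five-dose screen (10^-4 to 10^-8 M). Cells grown in RPMI 1640 with 5% FBS and 2 mM L-glutamine, plated at 5,000-40,000 cells/well and preincubated 24 h. Drug given from DMSO stock, then 48 h at 37 °C, 5% CO2. For adherent lines, cells fixed with cold TCA, SRB-stained and read at 515 nm. Percent growth taken against time-zero and untreated control.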

HCT-116 = test: Antiproliferative activity against human HCT-116 cells assessed as cell growth at 0.00000001 M incubated for 48 hrs by SRB assay relative to control; assay type: functional; details: dose 10 nM, read-out: Activity; summary of the method: as §2
OVCAR-3 = test: Antiproliferative activity against human OVCAR-3 cells assessed as cell growth inhibition by measuring lethal concentration incubated for 48 hrs by sulforhodamine B assay; assay type: functional; details: read-out: LC50 (the source's name)
MDA-MB-435 [5] = test: Antiproliferative activity against human MDA-MB-435 cells assessed as cell growth inhibition by measuring lethal concentration incubated for 48 hrs by sulforhodamine B assay; assay type: functional; details: read-out: LC50 (the source's name)
HCT-15 = test: Antiproliferative activity against human HCT-15 cells assessed as cell growth inhibition by measuring lethal concentration incubated for 48 hrs by sulforhodamine B assay; assay type: functional; details: read-out: LC50 (the source's name)
HCC 2998 [6] = test: Antiproliferative activity against human HCC 2998 cells assessed as cell growth inhibition by measuring lethal concentration incubated for 48 hrs by sulforhodamine B assay; assay type: functional; details: read-out: LC50 (the source's name)
PC-3 = test: Growth inhibition against human PC-3 cells assessed as total growth inhibitory concentration incubated for 48 hrs by sulforhodamine B assay; assay type: functional
A498 = test: Growth inhibition against human A498 cells assessed as total growth inhibitory concentration incubated for 48 hrs by sulforhodamine B assay; assay type: functional
SF-268 [7] = test: Growth inhibition against human SF-268 cells assessed as total growth inhibitory concentration incubated for 48 hrs by sulforhodamine B assay; assay type: functional
COLO 205 = test: Growth inhibition against human COLO 205 cells assessed as total growth inhibitory concentration incubated for 48 hrs by sulforhodamine B assay; assay type: functional
ACHN [8] = test: Growth inhibition against human ACHN cells incubated for 48 hrs by sulforhodamine B assay; assay type: functional
Malme-3M [9] = test: Growth inhibition against human Malme-3M cells incubated for 48 hrs by sulforhodamine B assay; assay type: functional
HL-60 = test: Growth inhibition against human HL-60 cells incubated for 48 hrs by sulforhodamine B assay; assay type: functional
NCI-H322M = test: Antiproliferative activity against human NCI-H322M cells assessed as cell growth at 0.0000001 M incubated for 48 hrs by SRB assay relative to control; assay type: functional; details: dose 100 nM, read-out: Activity
SF-268 [10] = test: Antiproliferative activity against human SF-268 cells assessed as cell growth at 0.0000001 M incubated for 48 hrs by SRB assay relative to control; assay type: functional; details: dose 100 nM, read-out: Activity
MDA-MB-435 [11] = test: Antiproliferative activity against human MDA-MB-435 cells assessed as cell growth at 0.0000001 M incubated for 48 hrs by SRB assay relative to control; assay type: functional; details: dose 100 nM, read-out: Activity
OVCAR-8 = test: Antiproliferative activity against human OVCAR-8 cells assessed as cell growth at 0.0000001 M incubated for 48 hrs by SRB assay relative to control; assay type: functional; details: dose 100 nM, read-out: Activity
SK-OV-3 = test: Antiproliferative activity against human SK-OV-3 cells assessed as cell growth at 0.0000001 M incubated for 48 hrs by SRB assay relative to control; assay type: functional; details: dose 100 nM, read-out: Activity
MDA-MB-435 [12] = test: Antiproliferative activity against human MDA-MB-435 cells assessed as cell growth at 0.000001 M incubated for 48 hrs by SRB assay relative to control; assay type: functional; details: read-out: Activity
RPMI-8226 [13] = test: Antiproliferative activity against human RPMI-8226 cells assessed as cell growth at 0.00001 M incubated for 48 hrs by SRB assay relative to control; assay type: functional; details: read-out: Activity
A549 = test: Antiproliferative activity against human A549 cells assessed as cell growth at 0.00001 M incubated for 48 hrs by SRB assay relative to control; assay type: functional; details: read-out: Activity; summary of the method: as §1
NCI-H23 = test: Antiproliferative activity against human NCI-H23 cells assessed as cell growth at 0.00001 M incubated for 48 hrs by SRB assay relative to control; assay type: functional; details: read-out: Activity
HCC 2998 [14] = test: Antiproliferative activity against human HCC 2998 cells assessed as cell growth at 0.00001 M incubated for 48 hrs by SRB assay relative to control; assay type: functional; details: read-out: Activity; summary of the method: as §2
MDA-MB-435 [15] = test: Antiproliferative activity against human MDA-MB-435 cells assessed as cell growth at 0.00001 M incubated for 48 hrs by SRB assay relative to control; assay type: functional; details: read-out: Activity
CAKI-1 [16] = test: Antiproliferative activity against human CAKI-1 cells assessed as cell growth at 0.00001 M incubated for 48 hrs by SRB assay relative to control; assay type: functional; details: read-out: Activity; summary of the method: as §1
RPMI-8226 [17] = test: Antiproliferative activity against human RPMI-8226 cells assessed as cell growth at 0.0001 M incubated for 48 hrs by SRB assay relative to control; assay type: functional; details: read-out: Activity
KM12 = test: Antiproliferative activity against human KM12 cells assessed as cell growth at 0.0001 M incubated for 48 hrs by SRB assay relative to control; assay type: functional; details: read-out: Activity
SNB-75 = test: Antiproliferative activity against human SNB-75 cells assessed as cell growth at 0.0001 M incubated for 48 hrs by SRB assay relative to control; assay type: functional; details: read-out: Activity
Malme-3M [18] = test: Antiproliferative activity against human Malme-3M cells assessed as cell growth at 0.0001 M incubated for 48 hrs by SRB assay relative to control; assay type: functional; details: read-out: Activity
UACC-62 = test: Antiproliferative activity against human UACC-62 cells assessed as cell growth at 0.0001 M incubated for 48 hrs by SRB assay relative to control; assay type: functional; details: read-out: Activity
ACHN [19] = test: Antiproliferative activity against human ACHN cells assessed as cell growth at 0.0001 M incubated for 48 hrs by SRB assay relative to control; assay type: functional; details: read-out: Activity; summary of the method: as §1
MDA-MB-468 = test: Antiproliferative activity against human MDA-MB-468 cells assessed as cell growth at 0.0001 M incubated for 48 hrs by SRB assay relative to control; assay type: functional; details: read-out: Activity

T1 sequence (P02769 whole entry): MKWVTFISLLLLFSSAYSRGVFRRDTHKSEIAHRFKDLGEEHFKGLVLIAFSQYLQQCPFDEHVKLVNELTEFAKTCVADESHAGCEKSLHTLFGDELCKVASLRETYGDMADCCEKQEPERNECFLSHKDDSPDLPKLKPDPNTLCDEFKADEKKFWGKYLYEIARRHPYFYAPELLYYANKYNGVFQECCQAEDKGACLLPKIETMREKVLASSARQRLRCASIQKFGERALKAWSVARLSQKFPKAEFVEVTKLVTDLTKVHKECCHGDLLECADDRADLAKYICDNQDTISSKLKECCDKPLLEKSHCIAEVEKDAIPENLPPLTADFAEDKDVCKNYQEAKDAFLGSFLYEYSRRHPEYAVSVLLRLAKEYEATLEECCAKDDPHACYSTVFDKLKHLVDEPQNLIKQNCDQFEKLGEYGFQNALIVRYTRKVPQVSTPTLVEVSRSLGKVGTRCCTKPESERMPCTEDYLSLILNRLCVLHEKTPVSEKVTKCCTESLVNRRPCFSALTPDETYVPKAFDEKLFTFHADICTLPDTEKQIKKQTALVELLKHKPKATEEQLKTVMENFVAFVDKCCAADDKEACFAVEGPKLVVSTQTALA

SMILES | KSV (Albumin [1]) | Kb (Albumin [2]) | growth at 0.01 µM (SK-MEL-2) [%] | growth at 0.01 µM (CAKI-1 [3]) [%] | growth at 0.01 µM (HCC 2998 [4]) [%] | growth at 0.01 µM (HCT-116) [%] | CC50 (OVCAR-3) [µM] | CC50 (MDA-MB-435 [5]) [µM] | CC50 (HCT-15) [µM] | CC50 (HCC 2998 [6]) [µM] | TGI (PC-3) [µM] | TGI (A498) [µM] | TGI (SF-268 [7]) [µM] | TGI (COLO 205) [µM] | GI50 (ACHN [8]) [µM] | GI50 (Malme-3M [9]) [µM] | GI50 (HL-60) [µM] | growth at 0.1 µM (NCI-H322M) [%] | growth at 0.1 µM (SF-268 [10]) [%] | growth at 0.1 µM (MDA-MB-435 [11]) [%] | further results
COc1ccc(-c2cn3ccnc3c(-c3ccc4ncn(C5CCCCC5)c4c3)n2)cc1 | 1.16 10^5/M | 1.95 10^5/M | 96 | 88 | 97 | 95 | > 100 | > 100 | > 100 | > 100 | > 100 | > 100 | > 100 | 14.4 | 0.692 | 43.1 | 1.06 | 90 | 92 | 92 | growth at 0.1 µM (OVCAR-8): 106%; growth at 0.1 µM (SK-OV-3): 88%; growth at 1 µM (MDA-MB-435 [12]): 7%; growth at 10 µM (RPMI-8226 [13]): 10%; growth at 10 µM (A549): 14%; growth at 10 µM (NCI-H23): 13%; growth at 10 µM (HCC 2998 [14]): 9%; growth at 10 µM (MDA-MB-435 [15]): 6%; growth at 10 µM (CAKI-1 [16]): 25%; growth at 100 µM (RPMI-8226 [17]): 15%; growth at 100 µM (KM12): 10%; growth at 100 µM (SNB-75): 11%; growth at 100 µM (Malme-3M [18]): 49%; growth at 100 µM (UACC-62): 8%; growth at 100 µM (ACHN [19]): 23%; growth at 100 µM (MDA-MB-468): 10%
c1ccc(Cn2cnc3ccc(-c4nc(-c5ccc6c(c5)ncn6C5CCCCC5)cn5ccnc45)cc32)cc1 | 1.14 10^5/M | 2.65 10^4/M | 94 | 87 | 94 | 89 | > 100 | > 100 | > 100 | 6.12 | 7.55 | 3.57 | > 100 | 3.99 | 3.08 | 2.54 | 2.88 | 91 | 94 | 98 | growth at 0.1 µM (OVCAR-8): 114%; growth at 0.1 µM (SK-OV-3): 95%; growth at 1 µM (MDA-MB-435 [12]): 92%; growth at 10 µM (RPMI-8226 [13]): -29%; growth at 10 µM (A549): -46%; growth at 10 µM (NCI-H23): -46%; growth at 10 µM (HCC 2998 [14]): -92%; growth at 10 µM (MDA-MB-435 [15]): -32%; growth at 10 µM (CAKI-1 [16]): 17%; growth at 100 µM (RPMI-8226 [17]): -33%; growth at 100 µM (KM12): -7%; growth at 100 µM (SNB-75): -47%; growth at 100 µM (Malme-3M [18]): 23%; growth at 100 µM (UACC-62): 9%; growth at 100 µM (ACHN [19]): 23%; growth at 100 µM (MDA-MB-468): -7%
